According to ChEMBL document CHEMBL4715912, “Discovery of a novel series of indolinylpyrimidine-based GPR119 agonists: Elimination of ether-a-go-go-related gene liability using a hydrogen bond acceptor-focused approach” (Bioorg Med Chem, 2021):

What was measured:
[1] = biological target: Voltage-gated inwardly rectifying potassium channel KCNH2 (Homo sapiens, UniProt Q12809); test: (§1) Inhibition of human ERG expressed in CHO cells at 10 uM incubated for 5 mins by patch-clamp assay relative to control; format: cell-based; conditions: cho, 5 min, 10 µM
Outline: (§2)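 hERG-expressing CHO cells grown at 32 °C, recorded by population patch clamp after amphotericin B perforation; PBS with Ca/Mg outside, KCl/EGTA/HEPES pH 7.3 inside. Holding −80 mV, step to 40 mV 2 s, then −50 mV 2 s; peak tail current before and after 5 min compound exposure. Percent inhibition = 100 − post/pre × 100; mean ± SD, n = 4.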

[2] = biological target: T1, Glucose-dependent insulinotropic receptor (Homo sapiens, UniProt Q8TDV5); test: Agonist activity at human GPR119 expressed in CHO cells co-expressing cyclic AMP response element incubated for 2 hrs by steady-glo luciferase assay; format: cell-based
T1 sequence (Q8TDV5 whole entry): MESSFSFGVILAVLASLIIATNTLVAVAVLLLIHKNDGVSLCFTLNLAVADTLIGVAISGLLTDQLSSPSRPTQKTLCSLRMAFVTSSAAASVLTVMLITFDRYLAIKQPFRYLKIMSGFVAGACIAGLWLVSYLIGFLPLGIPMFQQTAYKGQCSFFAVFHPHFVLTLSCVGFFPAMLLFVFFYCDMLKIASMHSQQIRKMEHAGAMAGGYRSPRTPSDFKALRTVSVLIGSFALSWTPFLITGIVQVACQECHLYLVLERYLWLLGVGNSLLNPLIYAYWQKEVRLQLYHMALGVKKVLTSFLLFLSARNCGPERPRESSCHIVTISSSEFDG
Outline: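 CHO cells stably expressing human GPR119, seeded at 10,000 cells/well in MEM α with 500 µg/mL Geneticin overnight, then exposed to graded compound concentrations in MEM α/20 mmol/L HEPES/0.1% BSA for 2 h. cAMP-driven luciferase read with Steady-Glo. Response normalized between vehicle and a 10 µM reference agonist; EC50 as mean of n = 2.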

hERG (KCNH2) [3] = biological target: T2, hERG (KCNH2) (Homo sapiens, UniProt Q12809); test: as §1; format: cell-based; conditions: CHO cells expressing human ERG; outline: as §2
[4] = Partition coefficient, logD between 1-octanol and pH 7.4 aqueous buffer by chromatographic analysis; format: physicochemical; conditions: 1-octanol/pH 7.4 aqueous buffer
Outline: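 LogD at pH 7.4, octanol/aqueous buffer partition, estimated by a chromatographic method adapted from a published procedure.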

[5] = Intrinsic clearance in rat liver microsomes at 1 uM measured after 15 to 30 mins in presence of NADPH generating system by LC/MS/MS analysis; format: ADME, Microsome; conditions: time 15-30 min, read-out: CLH
Outline: (§3)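 Human or rat liver microsomes at 0.2 mg/mL protein in 50 mM potassium phosphate pH 7.4 with 1 µM compound; reaction started with NADPH-generating system (5 mM MgCl2, 5 mM glucose-6-phosphate, 0.5 mM β-NADP+, 1.5 units/mL G6PDH). Stopped with acetonitrile at 15 and 30 min, parent by LC/MS/MS; rate from concentration–time slope, expressed as µL/min/mg.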

[6] = Intrinsic clearance in human liver microsomes at 1 uM measured after 15 to 30 mins in presence of NADPH generating system by LC/MS/MS analysis; format: ADME, Microsome; conditions: time 15-30 min, read-out: CLH; outline: as §3
hERG (KCNH2) [7] = biological target: T2, hERG (KCNH2); test: Inhibition of human ERG expressed in CHO cells at 30 uM incubated for 5 mins by patch-clamp assay relative to control; format: cell-based; conditions: CHO cells expressing human ERG; outline: as §2
[8] = Total clearance in rat at 0.1 mg/kg, iv by LC/MS/MS analysis; format: ADME, organism-based; conditions: in vivo
Outline: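 Cassette intravenous dosing at 0.1 mg/kg to non-fasted animals. Plasma taken from blood samples, deproteinized and centrifuged, and compound levels in supernatant quantified by LC/MS/MS.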

Chain of Voltage-gated inwardly rectifying potassium channel KCNH2 (Q12809 whole entry): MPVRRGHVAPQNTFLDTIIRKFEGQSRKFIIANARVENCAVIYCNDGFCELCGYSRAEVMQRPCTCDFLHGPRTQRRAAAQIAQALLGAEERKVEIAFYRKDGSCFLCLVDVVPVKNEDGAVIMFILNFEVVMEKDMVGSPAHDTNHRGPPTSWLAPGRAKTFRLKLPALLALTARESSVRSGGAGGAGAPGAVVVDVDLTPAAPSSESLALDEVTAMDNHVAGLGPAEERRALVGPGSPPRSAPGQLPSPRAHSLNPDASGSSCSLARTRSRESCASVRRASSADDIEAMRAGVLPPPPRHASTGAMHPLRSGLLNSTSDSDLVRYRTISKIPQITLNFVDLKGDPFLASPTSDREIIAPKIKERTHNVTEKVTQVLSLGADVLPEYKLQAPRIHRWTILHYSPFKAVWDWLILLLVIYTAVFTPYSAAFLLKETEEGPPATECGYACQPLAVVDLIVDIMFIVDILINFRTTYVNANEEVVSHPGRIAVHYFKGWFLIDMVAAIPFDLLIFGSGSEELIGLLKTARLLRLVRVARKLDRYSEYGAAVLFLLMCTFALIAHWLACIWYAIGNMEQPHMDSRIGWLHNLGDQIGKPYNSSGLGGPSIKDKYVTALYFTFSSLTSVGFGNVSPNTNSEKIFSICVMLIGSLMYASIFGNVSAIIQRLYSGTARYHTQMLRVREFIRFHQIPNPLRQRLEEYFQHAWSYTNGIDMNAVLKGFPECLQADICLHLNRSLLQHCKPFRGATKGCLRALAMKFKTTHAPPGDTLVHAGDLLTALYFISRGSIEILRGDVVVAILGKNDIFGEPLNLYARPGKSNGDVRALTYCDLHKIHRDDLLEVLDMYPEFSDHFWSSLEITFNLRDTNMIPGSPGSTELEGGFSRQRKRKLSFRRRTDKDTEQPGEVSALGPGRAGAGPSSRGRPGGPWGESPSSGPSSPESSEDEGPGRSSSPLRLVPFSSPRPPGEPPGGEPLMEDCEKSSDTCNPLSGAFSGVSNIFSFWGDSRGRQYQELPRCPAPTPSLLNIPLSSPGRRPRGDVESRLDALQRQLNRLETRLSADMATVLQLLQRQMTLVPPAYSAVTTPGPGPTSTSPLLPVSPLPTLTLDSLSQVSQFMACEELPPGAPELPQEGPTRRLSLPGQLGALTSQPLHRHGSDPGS
T2 sequence (Q12809 whole entry): as above

Compound	EC50 [2]	logD [4]	microsomal CLint at 1 µM [5]	microsomal CLint at 1 µM [6]	clearance [8]	inhibition (INH) [1]	inhibition at 5 min, 10 µM (hERG (KCNH2) [3])	inhibition at 5 min, 30 µM (hERG (KCNH2) [7])
CC(C)OC(=O)N1CCC(Oc2cc(N3CCc4cc(S(C)(=O)=O)ccc43)ncn2)CC1							84%	
CC(C)c1noc(N2CCC(Oc3cc(N4CCc5cc(N6CCC(O)CC6=O)ccc54)ncn3)CC2)n1 (racemic)	0.089 µM	2.8	13 µL/min/mg	4 µL/min/mg			18%	
CC(=O)N(C)c1ccc2c(c1)CCN2c1cc(OC2CCN(c3nc(C(C)C)no3)CC2)ncn1	0.075 µM	3.7	17 µL/min/mg	173 µL/min/mg			66%	108%
CCc1cnc(N2CCC(C(C)COC(=O)N3CCc4cc(S(C)(=O)=O)cc(F)c43)CC2)nc1 (centres undefined)			365 µL/min/mg	329 µL/min/mg	2.86 L/h/kg		75%	
CC(C)c1noc(N2CCC(Oc3cc(N4CCc5cc(N6CC(O)CCC6=O)ccc54)ncn3)CC2)n1 (racemic)	0.09 µM	2.6	7 µL/min/mg	1 µL/min/mg			18%	
CC(C)c1noc(N2CCC(Oc3cc(N4CCc5cc(S(C)(=O)=O)ccc54)ncn3)CC2)n1				69 µL/min/mg	0.23 L/h/kg		106%	
CC(C)c1noc(N2CCC(Oc3cc(N4CCc5cc(C6CCCCC6=O)ccc54)ncn3)CC2)n1 (racemic)	0.048 µM	4.7	141 µL/min/mg	78 µL/min/mg			13%	
CC(C)SC(=O)N1CCC(Oc2cc(N3CCc4cc([S+]([O-])CCO)ccc43)ncn2)CC1 (stereo in doubt; form 1)	0.057 µM					44%		
CC(C)SC(=O)N1CCC(Oc2cc(N3CCc4ccccc43)ncn2)CC1	> 10 µM	5.3					14%	16%

Continued by falling EC50 [2], values first:

EC50 [2]	logD [4]	microsomal CLint at 1 µM [5]	microsomal CLint at 1 µM [6]	clearance [8]	Compound	inhibition (INH) [1]	inhibition at 5 min, 10 µM (hERG (KCNH2) [3])	inhibition at 5 min, 30 µM (hERG (KCNH2) [7])
0.048 µM	2.7				CC(C)c1noc(N2CCC(Oc3cc(N4CCc5cc([S+]([O-])CCO)ccc54)ncn3)CC2)n1 (racemic)		107%	
0.041 µM	2.7				CC(C)c1noc(N2CCC(Oc3cc(N4CCc5cc(S(=O)(=O)CCO)ccc54)ncn3)CC2)n1		102%	
0.036 µM	2.7	98 µL/min/mg			CC(C)c1noc(N2CCC(Oc3cc(N4CCc5cc(N6CCNCC6=O)ccc54)ncn3)CC2)n1		15%	
0.033 µM	3.7	138 µL/min/mg			CC(C)c1noc(N2CCC(Oc3cc(N4CCc5cc(N6CCCC6=O)ccc54)ncn3)CC2)n1		20%	
0.025 µM	3.3			0.375 L/h/kg	CC(C)c1noc(N2CCC(Oc3cc(N4CCc5cc(N6CCC[C@@H](O)C6=O)ccc54)ncn3)CC2)n1		23%	
0.024 µM	3.2	21 µL/min/mg	79 µL/min/mg		CC(C)c1noc(N2CCC(Oc3cc(N4CCc5cc(N6CCCNS6(=O)=O)ccc54)ncn3)CC2)n1		20%	
0.017 µM	3.3	4 µL/min/mg			CC(C)c1noc(N2CCC(Oc3cc(N4CCc5cc(N6CCCC(O)C6=O)ccc54)ncn3)CC2)n1 (racemic)		20%	
0.017 µM	3.8	13 µL/min/mg			CC(C)c1noc(N2CCC(Oc3cc(N4CCc5cc(N6CCCCC6=O)ccc54)ncn3)CC2)n1		31%	
0.015 µM	3.1	46 µL/min/mg	27 µL/min/mg		CC(C)c1noc(N2CCC(Oc3cc(N4CCc5cc(N6CCOCC6=O)ccc54)ncn3)CC2)n1		54%	
0.014 µM					CC(C)SC(=O)N1CCC(Oc2cc(N3CCc4cc([S+]([O-])CCO)ccc43)ncn2)CC1 (racemic)	95%		
0.0097 µM	3.2	1 µL/min/mg	18 µL/min/mg		CC(C)c1noc(N2CCC(Oc3cc(N4CCc5cc(N6CCCS6(=O)=O)ccc54)ncn3)CC2)n1		19%	
0.0097 µM	3.3				CC(C)SC(=O)N1CCC(Oc2cc(N3CCc4cc([S+]([O-])CCO)ccc43)ncn2)CC1 (stereo in doubt; form 2)	101%		
0.0032 µM	3.6				CC(C)SC(=O)N1CCC(Oc2cc(N3CCc4cc(S(C)(=O)=O)ccc43)ncn2)CC1		89%	
